{"source": "PubChem BioAssay AID1385", "about": "(PCMD, 2008)", "note": "The whole screen tested about 200,000 compounds, of which about 170 (0.085%) were called active. The sample as a whole holds a higher share of actives than the screen did. Values without a mark were called inactive.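 How the source made its calls: active means inhibition above 40% at the single screening dose; inactive means the rest.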", "data": [{"molecular_target": "DNA repair protein RAD51 homolog 1 (Homo sapiens) (UniProt Q06609)", "sequence (Q06609 whole entry, looked up)": "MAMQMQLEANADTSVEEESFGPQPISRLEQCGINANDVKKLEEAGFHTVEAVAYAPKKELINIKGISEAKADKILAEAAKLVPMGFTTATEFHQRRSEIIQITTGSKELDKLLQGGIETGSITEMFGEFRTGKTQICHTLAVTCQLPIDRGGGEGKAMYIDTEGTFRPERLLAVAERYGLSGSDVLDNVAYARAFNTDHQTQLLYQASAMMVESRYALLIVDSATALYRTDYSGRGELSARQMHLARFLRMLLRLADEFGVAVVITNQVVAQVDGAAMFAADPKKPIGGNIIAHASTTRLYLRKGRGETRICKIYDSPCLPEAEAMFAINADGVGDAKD", "test": "human RAD51 strand exchange inhibitors, primary screen, biochemical, fluorescence (AID 1385);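 further: 0% = DMSO control wells and 100% = blanks with heterologous ssDNA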", "settings": "hRad51 DNA strand exchange, fluorescence dequenching; at 10 µM; active compounds read high", "method_in_brief": "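Read-out basis: percent inhibition relative to plate controls and blanks / Assay system: human Rad51 nucleoprotein filaments preassembled on unlabelled ssDNA / Timing: filaments 15 min 37 °C, then compound 30 min / Control set: per-plate controls and blanks / Technique: fluorescence dequenching at 485/520 nm / Compound: 10 µM final, single point / Also added: Fluorescein- and BHQ1-tagged 47-mer duplex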", "values": [{"smiles": "Cc1ccc(-c2cc(C(=O)NN)n[nH]2)o1", "inhibition": "8.49%"}, {"smiles": "O=C(N/N=C/c1ccco1)c1csc2c1CCCC2", "inhibition": "7.09%"}, {"smiles": "N#Cc1c(NCCO)ccc([N+](=O)[O-])c1NCCO", "inhibition": "16.9%"}, {"smiles": "Cc1ccnc(NC(=O)c2ccc(NC(=O)c3ccco3)cc2)c1", "inhibition": "-5.85%"}, {"smiles": "CCSC1=NCCN1C(=O)c1ccc(S(=O)(=O)N(CC)CC)cc1", "inhibition": "40.5% (active)"}, {"smiles": "COc1ccc(OC)c(NC(=O)N[C@H](Cc2ccccc2)C(=O)NN)c1", "inhibition": "19%"}, {"smiles": "COc1ccc(CCNC2=CC(=O)CC(C)(C)C2)cc1", "inhibition": "3.57%"}, {"smiles": "O=C(Nc1cccc2c1N(C(=O)c1ccco1)CCC2)c1ccco1", "inhibition": "15.4%"}, {"smiles": "O=S(=O)(Nc1ccc(Cl)cn1)c1cnc(Cl)c(Br)c1", "inhibition": "12%"}, {"smiles": "Cc1nc2cc(NC(=O)Nc3cccc(F)c3)ccc2n1C", "inhibition": "2.24%"}, {"smiles": "CCN(CC)c1ccc(NC(=O)C2CCC(CNc3c(N4CCCC4)c(=O)c3=O)CC2)c(C)c1", "note": "(configuration not stated)", "inhibition": "15.6%"}, {"smiles": "COc1ccc(CN(Cc2ccc(OC)cc2)C(=O)c2cccs2)cc1", "inhibition": "2.36%"}, {"smiles": "O=C1[C@@H]2C(c3cccnc3)=NO[C@@H]2C(=O)N1c1ccc(Cl)cc1Cl", "inhibition": "-42%"}, {"smiles": "Cn1c(=O)c2c(-c3cccc(Br)c3)c(C#N)c(N)nc2n(C)c1=O", "inhibition": "4.26%"}, {"smiles": "O=C1N=C(N2CCc3ccccc3C2)S/C1=C\\c1ccc(O)cc1", "inhibition": "-11.2%"}, {"smiles": "O=C(Cn1cnc2ccccc2c1=O)Nc1cccc(S(=O)(=O)N2CCCCC2)c1", "inhibition": "11.5%"}, {"smiles": "Nc1scc[n+]1Cc1cccc2cccnc12", "inhibition": "9.86%"}, {"smiles": "Cc1cc(-c2nc(C)c(-c3nnc(SCC(=O)Nc4ccccc4)n3C)s2)no1", "inhibition": "-5%"}, {"smiles": "COC(=O)c1ccc(C(NC(=O)OCc2ccccc2)/C(F)=C/[C@@H](C)C(=O)O)cc1", "note": "(some centres not stated)", "inhibition": "-2.27%"}, {"smiles": "O=C(O)CC12CC3CC(C1)CC(n1ncc(NCc4ccc(F)cc4)c(Cl)c1=O)(C3)C2", "inhibition": "-1.62%"}, {"smiles": "COc1ccc(Cn2c(O)c(/C=C3/C=CC=N3)c(=O)[nH]c2=O)cc1", "inhibition": "-6.92%"}, {"smiles": "CCCSc1ncccc1C(=O)O", "inhibition": "14.8%"}, {"smiles": "COC(=O)c1ccc(COc2cc([N+](=O)[O-])cc3cccnc23)cc1", "inhibition": "-2.29%"}, {"smiles": "Nc1c(Cl)cc(S(N)(=O)=O)cc1S(N)(=O)=O", "inhibition": "3.22%"}, {"smiles": "CCC(C)(NC(=O)c1ccccn1)C(=O)NC1CCCCC1", "note": "(configuration not stated)", "inhibition": "14.2%"}, {"smiles": "CC(C)S(=O)(=O)c1csc(NC(=O)Nc2ccc(Cl)cc2)c1Cl", "inhibition": "-3.14%"}, {"smiles": "S=C(NCCc1ccccc1)Nc1ccccc1", "inhibition": "15.1%"}, {"smiles": "COc1cccc(C(=O)Nc2ccc(NC(=O)c3ccco3)cn2)c1", "inhibition": "-3.19%"}, {"smiles": "CC(=O)OCCOCn1cnn2c(=O)c(Br)c(C)nc12", "inhibition": "1.73%"}, {"smiles": "O=C(Nc1nc2ccc([N+](=O)[O-])cc2s1)c1ccncc1", "inhibition": "6.33%"}, {"smiles": "Cc1nc(-c2ccccc2)sc1-c1nnc(C2CC2)o1", "inhibition": "13.8%"}, {"smiles": "CC(NCc1ccccc1OC1CCCC1)c1ccccc1", "note": "(configuration not stated)", "inhibition": "15.6%"}, {"smiles": "COc1cc(OC)c(OC)cc1/C=N/Nc1ncnc2c1[nH]c1ccc(C)cc12", "inhibition": "-8.84%"}, {"smiles": "CCC(C)(C)NC(=O)C(c1ccc(O)cc1)N(C(=O)Cn1nnc2ccccc21)c1ccc(NC(C)=O)cc1", "note": "(configuration not stated)", "inhibition": "-8.67%"}, {"smiles": "Cc1nc2nc(SCC(=O)c3ccccc3)[nH]c2cc1Br", "inhibition": "-17.9%"}, {"smiles": "NS(=O)(=O)c1ccc(NC(=O)COC(=O)c2cc3ccccc3oc2=O)cc1", "inhibition": "3.3%"}, {"smiles": "Cn1c2c(c(=O)n(C)c1=O)C(c1cccc(F)c1)C(C#N)=C(N)O2", "note": "(configuration not stated)", "inhibition": "1.62%"}, {"smiles": "C/C(Cc1ccccc1)=N\\NC(=O)CNC(=O)c1ccccc1Cl", "inhibition": "11.3%"}, {"smiles": "Fc1ccc(-c2csc(-c3ccc(C4SCCS4)cc3)n2)cc1F", "inhibition": "1.29%"}, {"smiles": "CN(C)CCCN(Cc1cc2cc3c(cc2[nH]c1=O)OCCO3)C(=O)NC1CCCCC1", "inhibition": "0.9%"}, {"smiles": "CCCN(CCC)S(=O)(=O)c1ccc(C(=O)N2CC3CCC(CC3)C2)cc1", "inhibition": "4.87%"}, {"smiles": "C=CCSc1nnc(NC(=O)c2ccc(NC(C)=O)cc2)s1", "inhibition": "4.61%"}, {"smiles": "CCOc1cc2c(Cl)ncnc2c(OCC)c1OCC", "inhibition": "-5.3%"}, {"smiles": "Oc1c(Br)cc(/C=N/NC(=S)NCC2CCCO2)cc1Br", "note": "(configuration not stated)", "inhibition": "-9.24%"}, {"smiles": "COC(=O)[C@H](Cc1ccccc1)NC(=O)Nc1ccc(OC)cc1", "inhibition": "7.38%"}, {"smiles": "Cc1ccc(CNC(=O)c2ccc3c(c2)S(=O)(=O)c2ccccc2C3=O)cc1", "inhibition": "3.71%"}, {"smiles": "CSC1=NCCN1C(=O)c1ccc(S(=O)(=O)N2CCOCC2)cc1", "inhibition": "-4.11%"}]}]}
